# Measurements reported in ChEMBL document CHEMBL4028900, “Design of Novel 3-Pyrimidinylazaindole CDK2/9 Inhibitors with Potent In Vitro and In Vivo Antitumor Efficacy in a Triple-Negative Breast Cancer Model” (J Med Chem, 2017).
# Legend:
# Mus musculus [1] = assay: Toxicity in Swiss mouse allografted with Swiss mouse EAC cells assessed as body weight at 22 mg/kg, ip administered for 13 days measured on day 13 post last dose (reference value: 28.7 g); assay type: organism-based; settings: in vivo, 312 h
# Mus musculus [2] = assay: Toxicity in Swiss mouse allografted with Swiss mouse EAC cells assessed as body weight at 22 mg/kg, ip administered for 9 days measured on day 9 post last dose (reference value: 27.9 g); assay type: organism-based; settings: in vivo, 216 h
# Mus musculus [3] = assay: Toxicity in Swiss mouse allografted with Swiss mouse EAC cells assessed as body weight at 22 mg/kg, ip administered for 5 days measured on day 5 post last dose (reference value: 27.1 g); assay type: organism-based; settings: in vivo, 120 h
# Ehrlich = assay: Antitumor activity against Swiss mouse EAC cells allografted in Swiss mouse assessed as tumor growth inhibition at 22 mg/kg, ip administered for 13 days measured on day 13 post last dose relative to control; assay type: functional; settings: 312 h, read-out: TGI
# Mus musculus [4] = assay: Toxicity in Swiss mouse allografted with Swiss mouse EAC cells assessed as body weight at 22 mg/kg, ip measured on day 1 (reference value: 26.2 g); assay type: organism-based; settings: in vivo
# Mus musculus [5] = assay: Toxicity in Swiss mouse allografted with Swiss mouse EAC cells assessed as mortality at 22 mg/kg, ip administered for 9 to 13 days; assay type: organism-based; settings: in vivo
# [6] = Plasma concentration in BALB/c mouse at 2.5 mg/kg, iv at 0.25 hrs by LC/MS-MS analysis; assay type: ADME, organism-based
# [7] = Initial concentration in BALB/c mouse at 2.5 mg/kg, iv by LC/MS-MS analysis; assay type: ADME, organism-based; settings: in vivo
# [8] = AUC (0 to infinity) in BALB/c mouse at 2.5 mg/kg, iv by LC/MS-MS analysis; assay type: ADME, organism-based; set-up: dose 2.5 mg/kg, time infinity, route intravenous; settings: in vivo
# [9] = Thermodynamic equilibrium solubility of the compound in PBS
# T47D = assay: Antiproliferative activity against human T47D cells after 72 hrs by SRB assay
# [10] = Plasma concentration in BALB/c mouse at 2.5 mg/kg, iv at 2 hrs by LC/MS-MS analysis; assay type: ADME, organism-based
# MCF7 = assay: Antiproliferative activity against human MCF7 cells
# 4T1 [11] = assay: Antiproliferative activity against mouse 4T1 cells after 24 hrs by MTT assay; settings: 4T1, 24 h
# [12] = Thermodynamic equilibrium solubility of the compound in SGF
# [13] = Half life in BALB/c mouse at 2.5 mg/kg, iv by LC/MS-MS analysis; assay type: ADME, organism-based; settings: in vivo
# [14] = Antiproliferative activity against HEK cells; settings: Homo sapiens, HEK293
# [15] = AUC (0 to t) in BALB/c mouse at 2.5 mg/kg, iv by LC/MS-MS analysis; assay type: ADME, organism-based; settings: in vivo
# BT-549 = assay: Antiproliferative activity against human BT549 cells
# CDK9/cyclin T1 = CDK9/cyclin T1 (Homo sapiens, UniProt P50750); assay type: protein-complex assay
# [16] = Plasma concentration in BALB/c mouse at 2.5 mg/kg, iv at 0.5 hrs by LC/MS-MS analysis; assay type: ADME, organism-based
# [17] = Clearance in BALB/c mouse at 2.5 mg/kg, iv by LC/MS-MS analysis; assay type: ADME, organism-based; settings: in vivo
# [18] = Plasma concentration in BALB/c mouse at 2.5 mg/kg, iv at 1 hr by LC/MS-MS analysis; assay type: ADME, organism-based
# [19] = Volume of distribution in BALB/c mouse at 2.5 mg/kg, iv by LC/MS-MS analysis; assay type: ADME, organism-based; settings: in vivo
# MDA-MB-231 = assay: Antiproliferative activity against human MDA-MB-231 cells
# [20] = Thermodynamic equilibrium solubility of the compound in SIF
# [21] = Plasma concentration in BALB/c mouse at 2.5 mg/kg, iv at 4 hrs by LC/MS-MS analysis; assay type: ADME, organism-based
# [22] = Thermodynamic equilibrium solubility of the compound in water
# [23] = Plasma concentration in BALB/c mouse at 2.5 mg/kg, iv at […] by LC/MS-MS analysis; assay type: ADME, organism-based
# HCT-116 = assay: Antiproliferative activity against human HCT116 cells after 72 hrs by SRB assay; settings: HCT-116, 72 h
# MDA-MB-468 = assay: Antiproliferative activity against human MDA-MB-468 cells
# SH-SY5Y = assay: Antiproliferative activity against human SH-SY5Y cells after 24 hrs by MTT assay; assay type: functional, cell-based
# [24] = Plasma concentration in BALB/c mouse at 5 mg/kg, ip at 0.5 hrs by LC/MS-MS analysis; assay type: ADME, organism-based
# [25] = AUC (0 to t) in BALB/c mouse at 5 mg/kg, ip by LC/MS-MS analysis; assay type: ADME, organism-based; settings: in vivo
# Mus musculus [26] = assay: Half life in BALB/c mouse at 5 mg/kg, ip by LC/MS-MS analysis; assay type: ADME, organism-based; settings: in vivo
# [27] = Plasma concentration in BALB/c mouse at 5 mg/kg, ip at 0.25 hrs by LC/MS-MS analysis; assay type: ADME, organism-based
# Mus musculus [28] = assay: AUC (0 to infinity) in BALB/c mouse at 5 mg/kg, ip by LC/MS-MS analysis; assay type: ADME, organism-based; set-up: dose 5 mg/kg, route intraperitoneal, time infinity; settings: in vivo
# [29] = Plasma concentration in BALB/c mouse at 5 mg/kg, ip at 4 hrs by LC/MS-MS analysis; assay type: ADME, organism-based
# [30] = Plasma concentration in BALB/c mouse at 5 mg/kg, ip at 2 hrs by LC/MS-MS analysis; assay type: ADME, organism-based
# Mus musculus [31] = assay: Volume of distribution in BALB/c mouse at 5 mg/kg, ip by LC/MS-MS analysis; assay type: ADME, organism-based; settings: in vivo
# 4T1 [32] = assay: Antitumor activity against mouse 4T1 cells allografted in iv dosed Balb/C mouse assessed as tumor growth inhibition administered every 3 days for 21 days measured 2 times for every week during dosing; assay type: functional, organism-based
# How it was run: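 4T1 cells were grown in RPMI-1640 with 10% FBS, pyruvate and NEAA at 37 °C and 5% CO2. Female Balb/C mice received 1×10^6 cells into the second mammary fat pad. At about 100 mm3, mice were grouped five per group and dosed by tail vein in 200 µL (PBS diluent) every three days for 21 days. Tumor volume (L×B²/2, caliper) and body weight were taken twice weekly. The experiment was repeated twice.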
# Mus musculus [33] = assay: Clearance in BALB/c mouse at 5 mg/kg, ip by LC/MS-MS analysis; assay type: ADME, organism-based; settings: in vivo
# [34] = Plasma concentration in BALB/c mouse at 5 mg/kg, ip at 1 hr by LC/MS-MS analysis; assay type: ADME, organism-based
# [35] = molecular target: CDK9/cyclin T1 (Homo sapiens) (UniProt O60563+P50750); settings: at 500 nM
# CDK2/Cyclin A2 = CDK2/Cyclin A2 (Homo sapiens, UniProt P24941); assay: Inhibition of CDK2/cyclin A (unknown origin) using histone H1 as substrate after 30 mins in presence of [33P]-gamma-ATP; assay type: protein-complex assay
# [36] = molecular target: CDK2/Cyclin A2 (Homo sapiens) (UniProt P24941+P20248); settings: at 500 nM
# Sequence of CDK9/cyclin T1 (O60563 whole entry): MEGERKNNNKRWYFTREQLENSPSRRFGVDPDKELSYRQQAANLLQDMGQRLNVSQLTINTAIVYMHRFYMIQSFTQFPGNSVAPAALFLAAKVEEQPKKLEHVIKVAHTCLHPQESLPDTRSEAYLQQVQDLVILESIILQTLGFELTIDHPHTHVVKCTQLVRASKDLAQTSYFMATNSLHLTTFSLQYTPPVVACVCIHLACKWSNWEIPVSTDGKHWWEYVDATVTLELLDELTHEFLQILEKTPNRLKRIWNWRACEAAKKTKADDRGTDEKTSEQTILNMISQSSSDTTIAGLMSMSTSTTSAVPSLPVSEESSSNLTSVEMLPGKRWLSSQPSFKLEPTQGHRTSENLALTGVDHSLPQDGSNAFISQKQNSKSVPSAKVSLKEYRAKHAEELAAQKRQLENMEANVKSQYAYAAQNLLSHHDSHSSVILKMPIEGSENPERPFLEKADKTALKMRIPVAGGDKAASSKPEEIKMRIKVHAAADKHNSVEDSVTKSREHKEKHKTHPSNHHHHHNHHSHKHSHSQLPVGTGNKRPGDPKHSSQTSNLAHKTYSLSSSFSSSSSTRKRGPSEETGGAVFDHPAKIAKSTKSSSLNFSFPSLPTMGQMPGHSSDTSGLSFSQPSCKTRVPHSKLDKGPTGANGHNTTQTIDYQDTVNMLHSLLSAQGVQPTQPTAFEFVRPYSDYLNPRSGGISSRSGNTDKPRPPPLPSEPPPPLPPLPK
# Sequence of CDK9/cyclin T1 (P50750 whole entry): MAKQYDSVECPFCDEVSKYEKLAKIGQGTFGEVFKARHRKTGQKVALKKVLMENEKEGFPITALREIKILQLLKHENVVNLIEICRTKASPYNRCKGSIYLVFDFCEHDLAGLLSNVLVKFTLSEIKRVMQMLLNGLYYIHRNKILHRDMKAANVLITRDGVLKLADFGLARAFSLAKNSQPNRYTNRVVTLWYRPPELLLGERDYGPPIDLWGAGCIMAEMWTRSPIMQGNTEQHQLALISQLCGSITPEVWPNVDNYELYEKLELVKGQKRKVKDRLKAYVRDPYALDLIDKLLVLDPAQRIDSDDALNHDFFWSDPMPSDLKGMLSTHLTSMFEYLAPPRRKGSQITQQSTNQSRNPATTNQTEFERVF
structure (smiles),measurement,setting,value
O=c1[nH]cc(F)c(=O)[nH]1 [FLUOROURACIL],Activity,Mus musculus [1],24.85 g
same,Activity,Mus musculus [2],24.57 g
same,Activity,Mus musculus [3],25 g
same,inhibition in vivo at 22 mg/kg,Ehrlich,50.4%
same,Activity,Mus musculus [4],26 g
same,Activity,Mus musculus [5],Non-Toxic
Nc1nccc(-c2c[nH]c3ncccc23)n1 [MERIOLIN 1],concentration at 0.25 h,[6],0.0341 µg/mL
same,C0,[7],0.23 µg/mL
same,AUC(0-inf),[8],0.0469 µg·h/mL
same,solubility thermodynamic,[9],0.089 mg/mL
same,IC50,T47D,8 µM
same,concentration at 2 h,[10],0.001 µg/mL
same,IC50,MCF7,6 µM
same,IC50,4T1 [11],2.5 µM
same,solubility thermodynamic,[12],0.352 mg/mL
same,half-life,[13],0.47 h
same,IC50,[14],36 µM
same,AUC(0-t),[15],0.0462 µg·h/mL
same,IC50,BT-549,7 µM
same,IC50,CDK9/cyclin T1,0.03 µM
same,concentration at 0.5 h,[16],0.0126 µg/mL
same,clearance,[17],53.8 L/h/kg
same,concentration at 1 h,[18],0.0045 µg/mL
same,Vd,[19],36.5 L/kg
same,IC50,MDA-MB-231,6 µM
same,solubility thermodynamic,[20],0.0877 mg/mL
same,concentration at 4 h,[21],0.0008 µg/mL
same,solubility thermodynamic,[22],0.0958 mg/mL
same,concentration at […],[23],0.167 µg/mL
same,IC50,HCT-116,1.8 µM
same,IC50,MDA-MB-468,13 µM
Nc1nccc(-c2c[nH]c3ncc(-c4cccnc4)cc23)n1,solubility thermodynamic,[9],0.2 mg/mL
same,IC50,SH-SY5Y,1 µM
same,solubility thermodynamic,[12],0.8 mg/mL
same,solubility thermodynamic,[20],0.001 mg/mL
same,solubility thermodynamic,[22],0.08 mg/mL
same,IC50,HCT-116,0.7 µM
Nc1nccc(-c2c[nH]c3ncc(-c4ccc(F)cc4)cc23)n1,concentration at 0.25 h,[6],0.311 µg/mL
same,C0,[7],1.47 µg/mL
same,AUC(0-inf),[8],0.795 µg·h/mL
same,concentration at 0.5 h,[24],0.073 µg/mL
same,concentration at 2 h,[10],0.0996 µg/mL
same,half-life,[13],2.5 h
same,AUC(0-t),[15],0.437 µg·h/mL
same,AUC(0-t),[25],0.243 µg·h/mL
same,t1/2,Mus musculus [26],4.4 h
same,concentration at 0.5 h,[16],0.168 µg/mL
same,clearance,[17],3.1 L/h/kg
same,concentration at 1 h,[18],0.132 µg/mL
same,Vd,[19],11.3 L/kg
same,concentration at 0.25 h,[27],0.162 µg/mL
same,AUC,Mus musculus [28],0.5043 µg·h/mL
same,concentration at 4 h,[29],0.0407 µg/mL
same,concentration at 2 h,[30],0.0591 µg/mL
same,concentration at […],[23],0.797 µg/mL
same,Vd,Mus musculus [31],63.6 L/kg
same,TGI,4T1 [32],Dose-dependent effect
same,CL,Mus musculus [33],0.9 L/h/kg
same,concentration at 1 h,[34],0.0616 µg/mL
Nc1nccc(-c2c[nH]c3ncc(-c4ccoc4)cc23)n1,solubility thermodynamic,[9],0.01 mg/mL
same,IC50,SH-SY5Y,0.9 µM
same,solubility thermodynamic,[12],0.8 mg/mL
same,solubility thermodynamic,[20],0.001 mg/mL
same,solubility thermodynamic,[22],0.02 mg/mL
same,IC50,HCT-116,0.7 µM
Nc1nccc(-c2c[nH]c3ncc(-c4ccc(Cl)cc4)cc23)n1,solubility thermodynamic,[9],0.12 mg/mL
same,IC50,SH-SY5Y,0.9 µM
same,solubility thermodynamic,[12],0.0744 mg/mL
same,solubility thermodynamic,[20],0.113 mg/mL
same,solubility thermodynamic,[22],0.0574 mg/mL
same,IC50,HCT-116,0.5 µM
c1ccc(CCNc2nccc(-c3c[nH]c4ncccc34)n2)cc1,solubility thermodynamic,[9],< 0.005 mg/mL
same,solubility thermodynamic,[12],1.5 mg/mL
same,inhibition,[35],92.4%
same,IC50,CDK2/Cyclin A2,0.01 µM
same,IC50,CDK9/cyclin T1,0.02 µM
same,inhibition,[36],92.5%
same,solubility thermodynamic,[20],> 0.005 mg/mL
same,solubility thermodynamic,[22],< 0.005 mg/mL
same,IC50,HCT-116,0.56 µM
